This note sets out measurements from ChEMBL document CHEMBL1148450, “Novel amino acid derived natural products from the ascidian Atriolum robustum: identification and pharmacological characterization of a unique adenosine derivative” (J Med Chem, 2004).

As usually defined, the IC50 is the concentration needed to halve the response being measured. By Ki is commonly meant a measure of affinity in units of concentration, obtained from inhibition or displacement. Read a low Ki as higher affinity.

For experiment [1], the target named is T1, Adenosine receptor A1 (Rattus norvegicus, UniProt P25099).
T1 sequence (P25099 whole entry): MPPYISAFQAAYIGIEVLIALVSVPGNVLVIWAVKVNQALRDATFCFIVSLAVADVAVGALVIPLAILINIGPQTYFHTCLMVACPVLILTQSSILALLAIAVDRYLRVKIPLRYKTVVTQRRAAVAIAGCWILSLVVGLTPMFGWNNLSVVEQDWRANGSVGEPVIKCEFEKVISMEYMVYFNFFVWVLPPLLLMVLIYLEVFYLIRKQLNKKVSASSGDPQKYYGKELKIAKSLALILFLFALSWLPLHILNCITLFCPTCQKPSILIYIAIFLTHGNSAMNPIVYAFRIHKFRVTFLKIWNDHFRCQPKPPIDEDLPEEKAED
Put plainly: Displacement of [3H]DPCPX from adenosine A1 receptor of rat cortical membranes with GTP. It counts as cell membranes, Membrane. The method in brief: (§1)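 Cortical A1 assay as for [3H]CCPA (50 mM Tris-HCl pH 7.4, 23 °C, 90 min, ~70 µg/mL protein) but with [3H]DPCPX as radioligand and 10 µM unlabeled DPCPX for nonspecific binding. Curves were run without and with 100 µM GTP and fitted by nonlinear regression to apparent IC50s. GTP shift = IC50(+GTP)/IC50(−GTP). Two experiments, each in duplicate.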
For orientation: Displacement assays read how much labelled ligand stays bound in the presence of the test substance.

Experiment [2] concerns the target T1, Adenosine receptor A1. Put plainly: Displacement of [3H]DPCPX from adenosine A1 receptor of rat cortical membranes without GTP. It counts as cell membranes, Membrane. An outline of the steps:
as §1

Experiment [3] deals with T2, Adenosine receptor A1 (Rattus norvegicus) (UniProt P25099).
T2 sequence (whole entry): T1 sequence (P25099 whole entry)
Put plainly: Binding affinity against adenosine A1 receptor in the presence of GTP relative to the absence of GTP.

Experiment [4] deals with T3, Adenosine receptor A3 (Homo sapiens) (UniProt P0DMS8).
T3 sequence (whole entry): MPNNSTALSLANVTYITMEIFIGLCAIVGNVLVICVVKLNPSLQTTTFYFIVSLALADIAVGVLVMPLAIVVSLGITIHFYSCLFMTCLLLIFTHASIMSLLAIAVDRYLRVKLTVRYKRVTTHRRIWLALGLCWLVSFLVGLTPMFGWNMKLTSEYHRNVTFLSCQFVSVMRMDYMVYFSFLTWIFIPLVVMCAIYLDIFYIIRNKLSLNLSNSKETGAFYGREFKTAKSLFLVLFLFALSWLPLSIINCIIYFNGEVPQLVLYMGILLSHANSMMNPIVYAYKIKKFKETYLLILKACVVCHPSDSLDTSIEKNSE
Put plainly: Percent efficacy for inhibition of human adenosine A3 receptor activity relative to NECA. Type of experiment: functional.

Experiment [5] addresses T4, Adenosine receptor A2a (Rattus norvegicus, UniProt P30543). Briefly: Displacement of [3H]-MSX-2 from Adenosine A2A receptor of rat striatal membranes. It counts as cell membranes, Membrane. An outline of the steps:
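Rat striatal membranes (protein ca. 70 µg/mL) were incubated with 1 nM [3H]MSX-2 in 50 mM Tris-HCl, pH 7.4, for 30 min at 23 °C. […] Filtration was on PEI-presoaked GF/B filters with scintillation counting. Seven to nine concentrations (DMSO stock) spanned 3 log units; three experiments, each in duplicate.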

The target of experiment [6] is T5, Adenosine receptor A2b (Homo sapiens, UniProt P29275).
T5 sequence (P29275 whole entry): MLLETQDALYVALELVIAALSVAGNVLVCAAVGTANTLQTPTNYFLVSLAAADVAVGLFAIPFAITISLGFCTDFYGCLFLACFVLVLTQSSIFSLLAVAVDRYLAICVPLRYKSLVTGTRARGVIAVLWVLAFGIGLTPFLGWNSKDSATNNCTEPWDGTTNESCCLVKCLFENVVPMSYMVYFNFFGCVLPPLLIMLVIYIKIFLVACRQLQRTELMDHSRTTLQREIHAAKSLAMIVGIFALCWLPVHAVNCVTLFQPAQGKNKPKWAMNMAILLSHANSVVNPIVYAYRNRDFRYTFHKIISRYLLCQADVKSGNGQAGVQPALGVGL
Briefly: Displacement of [3H]PSB-298 from human adenosine A2B receptor expressed in HEK293 cells at 10 uM. Type of experiment: cell-based.

In experiment [7] the target is T1, Adenosine receptor A1. Put plainly: Displacement of [3H]DPCPX from rat Adenosine A1 receptor of cortical membranes. It counts as cell membranes, Membrane. An outline of the steps:
as §1

The target of experiment [8] is T1, Adenosine receptor A1. Briefly: Displacement of [3H]CCPA from Adenosine A1 receptor of rat cortical membranes. It counts as cell membranes, Membrane. The method in brief:
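A1 binding used rat cortical membranes (ca. 70 µg/mL protein) with 0.5 nM [3H]CCPA in 50 mM Tris-HCl, pH 7.4, for 90 min at 23 °C. 10 µM 2-chloroadenosine defined nonspecific binding. Separation was by GF/B filtration and scintillation counting. Inhibition curves had seven to nine concentrations across 3 orders of magnitude; three separate experiments, each in duplicate.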

Experiment [9] has as its target T6, Adenosine receptor A3 (Homo sapiens, UniProt P0DMS8).
T6 sequence (P0DMS8 whole entry): T3 sequence (whole entry)
Put plainly: Displacement of [3H]PSB-11 from human adenosine A3 receptor expressed in CHO cells. It counts as cell-based. An outline of the steps:
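Membranes came from CHO cells stably expressing human A3AR. They were incubated with 0.5 nM [3H]PSB-11 in 50 mM Tris-HCl, pH 7.4, for 45 min, and 100 µM R-PIA defined nonspecific binding. Bound radioactivity was collected on GF/B filters and scintillation-counted. Seven to nine test concentrations were used; run twice, each in duplicate.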

Experiment [10] has as its target T6, Adenosine receptor A3. Put plainly: Inhibition of forskolin-stimulated cAMP accumulation in chinese hamster ovary cell membranes expressing human adenosine A3 receptor. Type of experiment: functional, cell-based. On the technique in general: Cyclic AMP is a second messenger, typically raised through Gs and lowered through Gi signalling.
In experiment [11] the target is T1, Adenosine receptor A1. Briefly: Displacement of [3H]CCPA from adenosine A1 receptor of rat cortical membranes. It counts as cell membranes, Membrane. The method in brief:
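Rat brain cortical membranes at about 70 µg/mL protein, with 0.5 nM [3H]CCPA in 50 mM Tris-HCl pH 7.4, 23 °C for 90 min. Nonspecific binding was set with 10 µM 2-chloroadenosine. Bound ligand was collected by GF/B filtration and counted by scintillation. The test compound came from DMSO at 7–9 concentrations spanning 3 orders of magnitude. Three experiments were run, each in duplicate.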

The target of experiment [12] is T1, Adenosine receptor A1. Put plainly: Displacement of [3H]DPCPX from adenosine A1 receptor of rat cortical membranes. Type of experiment: cell membranes, Membrane. An outline of the steps:
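Run as the rat cortical membrane A1 assay (50 mM Tris-HCl pH 7.4, 23 °C, 90 min) but with [3H]DPCPX as radioligand. Nonspecific binding was set with 10 µM unlabeled DPCPX. Binding was measured without and with 100 µM GTP, and IC50 came from nonlinear regression. GTP shift is the IC50 with GTP divided by the IC50 without GTP. Two experiments were run, each in duplicate.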

Experiment [13] concerns the target T5, Adenosine receptor A2b. Put plainly: Displacement of [3H]PSB-298 from human adenosine A2B receptor expressed in HEK293 cells at 10 uM; Less than 10% inhibition. It counts as cell-based.
Experiment [14] has as its target T5, Adenosine receptor A2b. Briefly: Binding affinity towards human adenosine A2B receptor in VA13 fibroblasts as […] at 10 uM; Less than 10% inhibition. Type of experiment: functional.
Experiment [15] deals with T4, Adenosine receptor A2a. Put plainly: Displacement of [3H]NECA from Adenosine A2A receptor of rat striatal membranes. It counts as cell membranes, Membrane.
For experiment [16], the target named is T1, Adenosine receptor A1. Put plainly: Displacement of [3H]R-PIA from adenosine A1 receptor of rat cortical membranes. Type of experiment: cell membranes, Membrane.

SMILES strings stand for the structures.

T4 sequence (P30543 whole entry): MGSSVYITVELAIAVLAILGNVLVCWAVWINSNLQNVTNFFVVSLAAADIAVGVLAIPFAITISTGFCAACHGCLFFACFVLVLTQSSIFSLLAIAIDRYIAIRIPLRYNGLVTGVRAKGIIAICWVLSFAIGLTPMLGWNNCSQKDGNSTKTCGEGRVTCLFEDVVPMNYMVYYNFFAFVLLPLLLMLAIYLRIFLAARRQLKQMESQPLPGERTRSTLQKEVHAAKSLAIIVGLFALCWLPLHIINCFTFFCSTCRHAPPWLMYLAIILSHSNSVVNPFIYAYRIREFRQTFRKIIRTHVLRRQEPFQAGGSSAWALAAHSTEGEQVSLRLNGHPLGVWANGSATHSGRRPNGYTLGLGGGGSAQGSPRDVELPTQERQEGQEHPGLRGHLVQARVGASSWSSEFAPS

For the compound `Cn1cnc2c(N)ncnc21`, the IC50 in [1] amounted to 14.7 µM; in experiment [2], 12.5 µM. Further, in [3], the Ratio was found to be 1.2.
In turn, `CO/C(=C\c1ccc(O)cc1)C(=O)O[C@@H]1[C@H](OC(=O)/C=C/c2c[nH]cn2)[C@@H](CSC)O[C@H]1n1cnc2c(N)ncnc21` showed an Efficacy in [4] of 56%. Besides, the inhibition constant Ki in experiment [5] was 17.1 µM; in experiment [6], over 10 µM; in [7], 9.45 µM; in [8] it was 3.26 µM; in [9] it was 6.94 µM. Also, the IC50 was 143 µM in [1], 23 µM in [2] and 6.7 µM in [10]. The Ratio in [3] turned out to be 6.2.
Turning to `CC(=O)O[C@]1(C(C)=O)CC[C@H]2[C@@H]3C=C(Cl)C4=CC(=O)[C@@H]5C[C@@H]5[C@]4(C)[C@H]3CC[C@@]21C` [CYPROTERONE ACETATE], the IC50 amounted to 0.125 µM in experiment [1] and 0.005 µM in experiment [2]. In addition, the Ratio in [3] is 22.8.
As for `CSC[C@H]1O[C@@H](n2cnc3c(N)ncnc32)[C@H](O)[C@@H]1O` [METHYLTHIOADENOSINE], in [4], the Efficacy was determined as 46%. Besides, the Ki in [11] stood at 0.15 µM; in [12], 0.21 µM; in experiment [5], 1.13 µM; in [13], 13.9 µM; in [14], 8.2 µM; in [15], 1.18 µM. The Ki in experiment [9] was found to be 0.68 µM; in experiment [16], 0.24 µM. The IC50 worked out at 15.1 µM in [1], 0.68 µM in [2] and 71 µM in [10]. The Ratio in experiment [3] was determined as 22.2.
